Data set [1] relates to C. albicans hyphae. Put plainly: Propidium iodide membrane permeabilization of C. albicans hyphae. The format is cell-based, Candida albicans. In short, it runs like this:
(§1)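 C. albicans yeast and hyphae were exposed to FITC-tagged test peptide and stained with propidium iodide to read membrane permeabilization. Exposure was in standard antimicrobial peptide assay buffer, in the preferred growth medium (YPD for yeast, RPMI for hyphae), or in buffer plus 2.5% w/v porcine mucus. For hyphae, the assay was repeated with sodium sulfate added as an anionic charge quencher.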

For data set [2], the system named is representative Gram-positive and -negative bacteria. Kind of data set: Antimicrobial activity against bacteria. In kind it is cell-based. To be noted: CFUs and O.D. normalized to 0 μM PYY. In a few lines: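 Gram-positive and Gram-negative bacteria were exposed to a range of test peptide concentrations, with or without mucus, and compared with a magainin-2 reference peptide. Surviving CFUs were normalised to 0 μM peptide, and O.D. growth to wells with 0 μM peptide. Each assay was run in duplicate, three times, and analysed by ANOVA.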

For data set [3], the system named is C. albicans yeast. Kind of data set: C. albicans yeast survival. In kind it is cell-based, Candida albicans. To be noted: increasing concentrations, media with or without 2.5% w/v mucin; CFU and O.D. In short, it runs like this:
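C. albicans yeast were grown in YPD. They were exposed to the test peptide with or without 2.5% w/v porcine […], alongside scrambled-peptide and magainin-2 controls. Survival was read as CFUs and growth as optical density. Each assay was run in duplicate, three times.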

For data set [4], the system named is C. albicans hyphae. Kind of data set: C. albicans hyphal respiration. To be noted: XTT assay; increasing concentrations, with or without 2.5% w/v mucin. In kind it is cell-based, Candida albicans. In a few lines:
(§2)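 C. albicans hyphae were grown in RPMI. They were exposed to the test peptide with or without 2.5% w/v porcine […], alongside scrambled-peptide and magainin-2 controls. Read-outs were respiration by XTT tetrazolium assay, dry weight, biofilm adherence and CFUs. Each assay was run in duplicate, three times.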

Data set [5] concerns C. albicans yeast. Kind of data set: Propidium iodide membrane permeabilization of C. albicans yeast. Conditions: 30 μM peptide. The format is cell-based, Candida albicans. In a few lines:
as §1

Data set [6] concerns C. albicans hyphae. Kind of data set: C. albicans hyphal growth. The format is cell-based, Candida albicans. In short, it runs like this:
as §2

For data set [7], the system named is C. albicans hyphae on Caco-2 cells. Put plainly: C. albicans hyphae-GFP attachment to Caco-2 cells. Conditions: 20 μM peptide, 6 hours, confluent Caco-2, vs vehicle. In kind it is cell-based, Candida albicans.
Data set [8] can be described thus: Mucus vs. aqueous partitioning in vitro across 10 kDa MWCO filter. Conditions: 10 kDa MWCO filter separating mucus and aqueous wells. The format is physicochemical. In short, it runs like this: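 Test peptide was added to either the mucus well or the aqueous well of a pair separated by a 10 kDa MWCO filter. Experiments were run in triplicate and repeated three times, with a t-test for comparison.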

“PYY1–36 - fluorescein isothiocyanate (FITC) tagged peptide: FITC tagged PYY1–36”: the “Co-localization of tagged peptide with PI signal” value in data set [1] (FITC-tagged peptide, fluorescence microscopy) was “co-localized with the PI signal within hyphae”.

As for “PYY1–36: unmodified, full length peptide YY expressed by Paneth cells”, in data set [2], the “Antimicrobial activity against Gram-positive and -negative bacteria” value is “less activity compared with more effective magainin-2”. For the same substance, in data set [3], the “Effect on yeast numbers or density” value is on record as “did not affect”. The “Effect on hyphal respiration” value in data set [4] was “decrease in hyphal respiration”. Also, in data set [5], the “Permeabilization of yeast (PI)” value is recorded as “unaffected”. Moreover, in data set [6] (2.5% w/v mucin present), the “Shape of dose-response in biofilm and colony forming units” value is given as “sigmoidal dose-response curve”. In addition, the “Concentration of peak effect (biphasic dose-response)” value in data set [6] (aqueous (RPMI) buffer) is given as ~ 30 μM. Further, in data set [6] (aqueous (RPMI) buffer, attributed to self-aggregation), the “Concentration of loss of activity (biphasic dose-response)” value is 100 µM. In addition, in data set [6] (aqueous conditions, biofilm adherence), the “Concentration at which biofilm formation was significantly reduced” value was in the range of 20 to 50 µM. Moreover, the “Concentration at which hyphal growth was significantly reduced” value in data set [6] (aqueous conditions, dry weight) lay within 20 to 50 µM. Moreover, the “Numbers of hyphae attached to Caco-2 cells” value in data set [7] is reported as “significantly reduced”. In addition, the “Concentration at which permeabilization of hyphae was observed (PI)” value in data set [1] (hyphae induced in presence of 2.5% w/v porcine mucin, propidium iodide) was determined as 30 µM. The “Peptide-induced permeability (PI) in presence of sodium sulfate” value in data set [1] (sodium sulfate as anionic quencher of cationic charge) is recorded as “reduced”. Further, the “Partitioning between mucus and aqueous compartments” value in data set [8] is recorded as “preferentially partitions into mucus”.

On to “PYY3–36: circulating endocrine form, formed by removal of two N-terminal amino acids by DPP-IV [reference compound]”, for which the “Effect on hyphal respiration” value in data set [4] was “less activity”. In addition, the Effect on biofilm result in data set [6] (biofilm adherence) was “No differences”. Moreover, the “Permeabilization / disruption of hyphae (PI), in words” value in data set [1] (propidium iodide, compared with PYY1–36 (native L-isoform)) was “Less pronounced permeabilization”.

With magainin-2 [reference compound], in data set [2], the “Antimicrobial activity against Gram-positive and -negative bacteria” value was “more effective”.

These data come from PMC10876062 (Science (New York, N.Y.), 2023).
